ChEMBL document CHEMBL1255395, “Laninamivir prodrug CS-8958, a long-acting neuraminidase inhibitor, shows superior anti-influenza virus activity after a single administration” (Antimicrob Agents Chemother, 2010)
Calls of active or inactive are those of the source. The rule behind the calls is not given here.

What was measured:
Format in all cases: functional, organism-based
Influenza A virus [1] = experiment: Antimicrobial activity against H274Y mutant oseltamivir-resistant influenza A virus (A/Yokohama/67/2006 (H1N1)) clone 11 infected in BALB/c mouse assessed as reduction in viral titer in lung at 0.080 mg/kg, itn administered 13 hrs post infection measured after 37 hrs post infection; design: dose 0.08 mg/kg
Summary of the method: (§1)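 Female BALB/c mice (5–6 weeks) infected intranasally with clone 11, then given a single intranasal dose in saline at 13 hpi. Lungs from 3 mice per time point were homogenized in PBS with 0.4% BSA and centrifuged at 2,200 × g. Supernatants were titrated by MDCK plaque assay (agar overlay with 1 μg/ml trypsin, 2 days, crystal violet). Reported as log10 PFU/lungs, mean ± SD; detection limit 2.4.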

Influenza A virus [2] = experiment: Antimicrobial activity against H274Y mutant oseltamivir-resistant influenza A virus (A/Yokohama/67/2006 (H1N1)) clone 11 infected in BALB/c mouse assessed as reduction in viral titer in lung at 0.080 mg/kg, itn administered 13 hrs post infection measured after 61 hrs post infection; design: dose 0.08 mg/kg; summary of the method: as §1
Influenza A virus [3] = experiment: Antimicrobial activity against H274Y mutant oseltamivir-resistant influenza A virus (A/Yokohama/67/2006 (H1N1)) clone 11 infected in BALB/c mouse assessed as reduction in viral titer in lung at 0.080 mg/kg, itn administered 13 hrs post infection measured after 85 hrs post infection; design: dose 0.08 mg/kg; summary of the method: as §1
Influenza A virus [4] = experiment: Antimicrobial activity against H274Y mutant oseltamivir-resistant influenza A virus (A/Yokohama/67/2006 (H1N1)) clone 11 infected in BALB/c mouse assessed as reduction in viral titer in lung at 1.0 mg/kg, po administered 13 hrs post infection, qd measured after 37 hrs post infection; design: dose 1 mg/kg
Influenza A virus [5] = experiment: Antimicrobial activity against H274Y mutant oseltamivir-resistant influenza A virus (A/Yokohama/67/2006 (H1N1)) clone 11 infected in BALB/c mouse assessed as reduction in viral titer in lung at 1.0 mg/kg, po administered 13 hrs post infection, qd measured after 61 hrs post infection; design: dose 1 mg/kg
Influenza A virus [6] = experiment: Antimicrobial activity against H274Y mutant oseltamivir-resistant influenza A virus (A/Yokohama/67/2006 (H1N1)) clone 11 infected in BALB/c mouse assessed as reduction in viral titer in lung at 1.0 mg/kg, po administered 13 hrs post infection, qd measured after 85 hrs post infection; design: dose 1 mg/kg
Influenza A virus [7] = experiment: Antimicrobial activity against H274Y mutant oseltamivir-resistant influenza A virus (A/Yokohama/67/2006 (H1N1)) clone 11 infected in BALB/c mouse assessed as reduction in viral titer in lung at 10 mg/kg, po administered 13 hrs post infection, qd measured after 37 hrs post infection; design: dose 10 mg/kg
Influenza A virus [8] = experiment: Antimicrobial activity against H274Y mutant oseltamivir-resistant influenza A virus (A/Yokohama/67/2006 (H1N1)) clone 11 infected in BALB/c mouse assessed as reduction in viral titer in lung at 10 mg/kg, po administered 13 hrs post infection, qd measured after 61 hrs post infection; design: dose 10 mg/kg
Influenza A virus [9] = experiment: Antimicrobial activity against H274Y mutant oseltamivir-resistant influenza A virus (A/Yokohama/67/2006 (H1N1)) clone 11 infected in BALB/c mouse assessed as reduction in viral titer in lung at 10 mg/kg, po administered 13 hrs post infection, qd measured after 85 hrs post infection; design: dose 10 mg/kg

Row | Structure (SMILES) | Activity (Influenza A virus [1]) | Activity (Influenza A virus [2]) | Activity (Influenza A virus [3]) | Activity (Influenza A virus [4]) | Activity (Influenza A virus [5]) | Activity (Influenza A virus [6]) | Activity (Influenza A virus [7]) | Activity (Influenza A virus [8]) | Activity (Influenza A virus [9])
1 | CCCCCCCC(=O)OC[C@@H](O)[C@@H](OC)[C@@H]1OC(C(=O)O)=C[C@H](NC(=N)N)[C@H]1NC(C)=O [LANINAMIVIR OCTANOATE] | Active | Active | Active | – | – | – | – | – | –
2 | CCOC(=O)C1=C[C@@H](OC(CC)CC)[C@H](NC(C)=O)[C@@H](N)C1.O=P(O)(O)O [OSELTAMIVIR PHOSPHATE] | – | – | – | inactive | inactive | inactive | inactive | inactive | inactive
